The list is not random: actives were taken first. Their share in the collection is about 0.99%.
Fam108B inh: blocks mouse Fam108B hydrolase in RBBP9 counter-screen; recombinant Fam108B, FP-Rh probe fluorescence polarization; inhibition, % at 9.51 µM; AID 1947; 300,000 compounds, 0.33% hits;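 active = inhibition above the screen mean inhibition plus 3 SD, computed separately per campaign, cut at about 18% in these data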;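 note: inhibitors lower polarization as less probe binds the enzyme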
PME-1 primary: PME-1 (human) inhibition; inhibition, % at 5.9 µM; recombinant PME-1, FP-Rh probe fluorescence polarization; 320,000 compounds, 0.53% hits; Q9Y570;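 active = inhibition above the campaign mean of all compounds plus 3 SD, cut at about 26% in these data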;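 note: competitive labeling of PME-1 active site by serine hydrolase directed probe; 0% = PME-1 with DMSO and 100% = wells lacking PME-1 enzyme; inhibitors block probe labeling so polarization falls and inhibition rises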
LYPLA2 counter: counter-screen for PME1 inhibitors: inhibitors of human LYPLA2; O95372; recombinant LYPLA2, FP-Rh probe fluorescence polarization; inhibition, % at 5.9 µM; 320,000 compounds, 0.38% hits; AID 2177;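 active = inhibition above the screen-wide mean plus 3 SD, limit set per campaign, cut at about 26% in these data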;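 note: 0% = LYPLA2 with DMSO and 100% = wells lacking LYPLA2 enzyme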
Target sequence (O95372 whole entry, looked up): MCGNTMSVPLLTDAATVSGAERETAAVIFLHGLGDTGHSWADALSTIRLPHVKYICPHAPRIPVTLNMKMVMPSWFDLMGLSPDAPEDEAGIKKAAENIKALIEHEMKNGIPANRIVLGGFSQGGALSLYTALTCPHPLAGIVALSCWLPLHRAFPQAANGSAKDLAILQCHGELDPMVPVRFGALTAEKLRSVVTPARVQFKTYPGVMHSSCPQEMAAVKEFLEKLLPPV
LYPLA1 inh: LYPLA1 (human) inhibition in PME1 counter-screen. O75608. recombinant LYPLA1, FP-Rh probe fluorescence polarization. inhibition, % at 5.9 µM. 320,000 compounds, 0.16% hits;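 active = inhibition above the mean of all tested compounds plus 3 SD, set per campaign, cut at about 14% in these data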;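 note: inhibitors block serine hydrolase probe labeling of LYPLA1 so polarization falls; 0% = enzyme with DMSO and 100% = wells lacking LYPLA1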
Target sequence (O75608 whole entry, looked up): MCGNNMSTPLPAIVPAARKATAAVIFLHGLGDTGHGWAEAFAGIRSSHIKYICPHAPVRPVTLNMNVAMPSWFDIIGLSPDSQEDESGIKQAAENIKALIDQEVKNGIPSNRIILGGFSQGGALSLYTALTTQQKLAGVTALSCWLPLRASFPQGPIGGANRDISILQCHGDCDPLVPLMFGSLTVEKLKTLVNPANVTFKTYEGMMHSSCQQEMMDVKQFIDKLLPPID
RBBP9 inhibitor: human RBBP9 hydrolase inhibition | AID 1515 | O75884 | recombinant RBBP9, FP-Rh probe fluorescence polarization | 220,000 compounds, 0.2% hits | inhibition, % at 7.94 µM;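 active = inhibition above the campaign mean of all tested compounds plus 3 SD, cut at about 14% in these data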;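 note: plate controls were DMSO wells with RBBP9 for no effect and wells lacking RBBP9 protein for full effect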
Target sequence (O75884 whole entry, looked up): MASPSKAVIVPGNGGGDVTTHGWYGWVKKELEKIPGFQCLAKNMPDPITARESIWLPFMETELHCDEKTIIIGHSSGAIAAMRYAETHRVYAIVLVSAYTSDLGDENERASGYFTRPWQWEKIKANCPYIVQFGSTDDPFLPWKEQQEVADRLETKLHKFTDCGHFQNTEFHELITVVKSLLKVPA
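Assay system: recombinant human RBBP9; Reagent: Serine-hydrolase probe FP-Rh, 375 nM pre-mixing; Doses: 7.94 µM single dose, 0.794% DMSO; Incubation: 30 min then 45 min, 25 °C; Detection: fluorescence polarization (mP), excitation 525 nm, emission 598 nm; Evaluation: percent inhibition from mP, scaled between DMSO and no-protein wells.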
RBBP9 confirm: human RBBP9 inhibition, confirmation; shares compounds with RBBP9 inhibitor; recombinant RBBP9, FP-Rh probe fluorescence polarization; inhibition, % at 7.94 µM; 410 compounds, 36% hits; AID 1537;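 active = inhibition above the hit cutoff derived for the primary screen, cut at about 15% in these data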;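 note: 0% = RBBP9 with DMSO and 100% = wells lacking RBBP9 protein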
Fam108b confirm: confirmation of mouse Fam108b serine hydrolase inhibitors | inhibition, % at 9.51 µM | 930 compounds, 44% hits | recombinant Fam108b, FP-Rh probe fluorescence polarization | shares compounds with Fam108B inh | AID 1978;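 active = inhibition above a limit from the primary screen, the mean over all compounds plus 3 SD, cut at about 19% in these data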;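 note: 0% = median of active Fam108b wells and 100% = catalytically dead S170A mutant; inhibitors free the probe so polarization falls as inhibition rises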
Fam108b inh: mouse ABHD17B inhibition. recombinant Fam108b, gel-based ABPP, fluorophosphonate probe. inhibition, % at 20 µM. shares compounds with Fam108B inh. 260 compounds, 44% hits. AID 588649; in the data active = inhibition above about 40%
Numbers without * were called inactive; x = no result shown.

SMILES | Fam108B inh | PME-1 primary | LYPLA2 counter | LYPLA1 inh | RBBP9 inhibitor | others
CCOC(=O)C1CCCN(c2ccc([N+](=O)[O-])c3nonc23)C1 (stereo not drawn) | x | x | x | x | 19* | RBBP9 confirm=31*
Cc1ccc(S(=O)(=O)N2CCCCC2)cc1NC(=O)CN1CC=C(c2ccccc2)CC1 | 0 | 75* | -8 | -1 | -2
Cn1c(O)c(/C=C2\N=c3ccccc3=C2CCNC(=S)NC2CC2)c(=O)n(C)c1=O | 4 | -2 | 0 | -1 | -1
Oc1ccc(/C=N/NP(=S)(c2ccccc2)c2ccccc2)c(O)c1O | -3 | 28* | -5 | -9 | -3
CCCCCCn1c(O)c(/C=N/N2CCCCCC2)c(=O)[nH]c1=O | 9 | 3 | 1 | -2 | -2
O=C(CN1CC=C(c2ccccc2)CC1)Nc1c(Cl)cccc1Cl | 8 | 36* | -1 | 0 | 6
CCNc1nc(Cl)nc(NC(C)C)n1 | -4 | 1 | 3 | 5 | 2
O=C1NC(=O)C(=Cc2ccc(Oc3ccc([N+](=O)[O-])cc3)cc2)C(=O)N1 | 1 | -1 | 38* | 6 | 0
O=C(Nc1ccc(F)cc1F)c1cccnc1Oc1cccc(C(F)(F)F)c1 | -1 | 2 | 0 | 1 | -6
COc1ccc(N2C(=O)CC(N3CCC(n4c(=O)[nH]c5ccccc54)CC3)C2=O)cc1 (stereo not drawn) | 4 | -1 | 7 | 0 | 3
NC(Cc1cc(O)c(O)cc1O)C(=O)O (stereo not drawn) | 80* | 38* | 3 | -24 | x | Fam108b confirm=101*;Fam108b inh=50*
CCC(C)n1c(O)c(C=NC(C)c2ccccc2)c(=O)[nH]c1=S (stereo not drawn) | 2 | 3 | -5 | -2 | 16* | RBBP9 confirm=2
Cc1ccc(C(=O)O)cc1N=Nc1c(O)[nH]c(=O)[nH]c1=O | 0 | 5 | -6 | -4 | 0
O=C(c1ccc2nc(-c3ccco3)c(-c3ccco3)nc2c1)N1CCC2(CC1)OCCO2 | 23* | -6 | 2 | -5 | x | Fam108b confirm=9
O=[N+]([O-])c1c2ccccc2cc2ccccc12 | x | -11 | -11 | -7 | x
NP(=O)(OCC(F)(F)F)Oc1ccc(Cl)cc1 (stereo not drawn) | 4 | 28* | 1 | 2 | -1
CCCCn1c(NS(=O)(=O)c2ccc(C)cc2)c(C(=O)OCC)c2nc3ccccc3nc21 | 3 | 5 | 9 | 3 | -1
CCN(CC)CCO | x | -2 | 6 | 0 | x
N#CCC(=O)NN1Cc2ccccc2C1=N | 5 | 2 | 1 | 1 | 3
COc1ccc(N2C(=O)NC(=O)/C(=C\c3ccc([N+](=O)[O-])s3)C2=O)cc1 | 16 | -5 | -3 | -6 | -11
Cc1nn(Cc2ccccc2Cl)c(C)c1C(=O)OCC(=O)NC1CCCC(C)C1C (stereo not drawn) | -4 | -1 | -4 | -2 | 1
CC(=O)c1cn(Cc2ccccc2C#N)c2ccccc12 | 3 | 3 | 1 | 0 | 2
CCN1/C(=C\C=C\C2=[N+](CC)c3ccccc3C2(C)C)C(C)(C)c2ccccc21 | -373 | -243 | -339 | -160 | 100* | RBBP9 confirm=-50
Oc1ccccc1/C=N/NP(=S)(c1ccccc1)c1ccccc1 | -3 | -6 | -12 | -9 | -10
NP(=O)(OCC(F)(F)F)Oc1cccc2ccccc12 (stereo not drawn) | -3 | 15 | 0 | 0 | -4
SMILES | Fam108B inh | PME-1 primary | LYPLA2 counter | LYPLA1 inh | RBBP9 inhibitor | others
CCCNC(=O)N1[C@H]2CC[C@@H]1C(C(=O)OC)=C(c1cc3ccccc3o1)C2 | -5 | 1 | -7 | -1 | x
COC(=O)C1=C(c2cccc(C#N)c2)C[C@@H]2CC[C@H]1N2C(=O)N1CCC(O)CC1 | x | 2 | 4 | -2 | x
CCCCn1c(NC(=O)c2ccco2)c(C(=O)OCC)c2nc3ccccc3nc21 | 49* | 19 | 13 | 7 | -4 | Fam108b confirm=49*;Fam108b inh=35
COc1cccc(OC)c1C1=NCC(=O)Nc2c1oc1ccc(Br)cc21 | -6 | 45* | -6 | -2 | -8
O=C1CN=C(c2ccccc2)c2oc3ccc(Br)cc3c2N1 | -1 | -3 | 3 | -4 | -5
O=c1[nH]c(=S)[nH]c(O)c1N=Nc1ccc(S(=O)(=O)N2CCc3ccccc32)cc1 | 10 | 36* | -5 | -1 | -9
O=C1C2CCCN2C(c2ccccc2)N1c1ccccn1 (stereo not drawn) | 7 | 2 | -4 | 2 | -1
COc1ccccc1N1C(=O)NC(=O)/C(=C/c2ccc([N+](=O)[O-])s2)C1=O | 25* | -1 | 1 | 2 | 1
Oc1cc2c(cc1O)[C@H]1c3ccccc3CN[C@@H]1CC2 | 1 | -11 | -8 | -5 | 22*
O=c1[nH]c2ccccc2n1CCCN1CCC(n2c(=O)[nH]c3cc(Cl)ccc32)CC1 | 19* | -1 | 4 | 0 | 3 | Fam108b confirm=-4
O=c1[nH]c(=O)n(Cc2ccco2)c(O)c1C=NC1CC1 | -4 | -5 | 2 | 2 | -3
O=C(CN1CC=C(c2ccccc2)CC1)Nc1cc(Cl)ccc1Cl | -5 | 9 | -2 | -3 | 4
CCOP(=O)(OCC)C(NS(=O)(=O)c1ccccc1)C(Cl)(Cl)Cl (stereo not drawn) | 2 | -2 | 4 | 3 | -5
CC(C)C[C@H]1C(=O)N2CCCC2[C@]2(O)O[C@](NC(=O)[C@@H]3C=C4c5cccc6[nH]cc(c56)CC4N(C)C3)(C(C)C)C(=O)N12 (stereo partly drawn) | 19* | 12 | 4 | 0 | -4 | Fam108b confirm=17
NP(=O)(Oc1ccccc1Cl)Oc1ccccc1Cl | 0 | 98* | 3 | 2 | -5
CC(C)N(Cc1ccco1)/N=C/c1c(O)n(Cc2ccccc2)c(=O)[nH]c1=O | 2 | -5 | 3 | 0 | 19* | RBBP9 confirm=7
CC(C)N1CCN(c2ccc(O)cc2)CC1 | -5 | -9 | -8 | -1 | 15* | RBBP9 confirm=-1
O=C(CF)NC(Nc1cccc2cccnc12)C(Cl)(Cl)Cl (stereo not drawn) | 3 | 36* | 6 | -2 | -4
Nc1c(C(=O)NCc2ccco2)c2nc3ccccc3nc2n1CCN1CCOCC1 | 2 | 28* | 2 | 2 | 0
COC(=O)c1nc(-c2ccc3c(n2)C(=O)C(N)=C(OC)C3=O)c(N)c(-c2ccc(OC)c(OC)c2O)c1C | 49* | 66* | -2 | 2 | -3 | Fam108b confirm=63*;Fam108b inh=0
CC(C)C(=O)c1cn(Cc2ccccc2C#N)c2ccccc12 | -1 | 39* | -4 | 0 | -6
